Assay outcomes deposited in PubChem BioAssay by Johns Hopkins Ion Channel Center.
MrgX1 allo act: allosterically activates human MrgX1 receptor signaling; B-score at 10 µM; Q96LB2; 310,000 compounds, 0.63% hits; MrgX1-HEK293, Fluo-4 calcium flux, FDSS; active compounds read high;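 active means plate-corrected calcium response at least 3 library SD above typical, normal starting fluorescence, not activating the receptor alone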;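 further: compound read alongside a low EC10 to EC30 dose of BAM8-22 agonist; peak minus trough fluorescence over baseline measured at the second addition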
Target sequence (Q96LB2 whole entry, looked up): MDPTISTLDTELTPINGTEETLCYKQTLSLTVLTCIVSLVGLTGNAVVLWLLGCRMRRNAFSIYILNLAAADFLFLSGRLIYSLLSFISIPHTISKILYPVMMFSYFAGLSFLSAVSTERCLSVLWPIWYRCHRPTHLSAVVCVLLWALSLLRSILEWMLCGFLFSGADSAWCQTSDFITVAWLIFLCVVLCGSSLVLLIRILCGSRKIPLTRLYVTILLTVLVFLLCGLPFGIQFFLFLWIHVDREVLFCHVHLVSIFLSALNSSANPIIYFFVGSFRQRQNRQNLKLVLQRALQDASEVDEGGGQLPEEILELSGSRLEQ
MrgX1 agonist: activates human MrgX1 receptor signaling | B-score at 10 µM | 310,000 compounds, 0.44% hits | AID 588627 | Q96LB2 | MrgX1-HEK293 cells, Fluo-4 calcium fluorescence, agonist mode; active compounds read high;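 active means calcium response B-score plate-corrected fluorescence ratio at least 3 library SD, with starting fluorescence B-score inside 5 SD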
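Material: HEK293 cells stably expressing human MrgX1 receptor | Quantity: 15,000 cells per well | Times: Cells plated overnight, dye loaded 0.5 h 37 °C, 0.5 h room temperature | Measured by: Kinetic Fluo-4 NW fluorescence of intracellular calcium | Control set: Positive and negative controls per plate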
RGS4 inh: inhibitors of human RGS4; HEK293 M3R/RGS4 inducible, Fluo-4 calcium flux; active compounds read high; triggered by carbachol at its EC20; B-score at 10 µM; 310,000 compounds, 0.45% hits; AID 463165;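 active means B-score, a plate-corrected calcium signal, over three deviations above library mean, with baseline fluorescence within five deviations of library mean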;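 further: RGS4 expression induced by doxycycline in cells with stable M3 receptor; B-score is computed from the integrated fluorescence ratio over baseline after carbachol; higher B-score means a larger calcium signal and so more RGS4 inhibition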
Target sequence (P49798 whole entry, looked up): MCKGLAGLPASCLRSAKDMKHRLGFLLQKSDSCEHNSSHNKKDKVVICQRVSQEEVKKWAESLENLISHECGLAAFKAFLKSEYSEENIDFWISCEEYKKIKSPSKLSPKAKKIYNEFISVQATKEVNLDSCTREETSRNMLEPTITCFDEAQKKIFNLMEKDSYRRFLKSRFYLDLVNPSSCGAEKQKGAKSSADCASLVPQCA
MrgX1 antagonist: human MrgX1 receptor antagonism, primary screen | Q96LB2 | MRGX1-HEK293 calcium flux, Fluo-4, BAM8-22 antagonism; active compounds read low | B-score at 10 µM | 310,000 compounds, 1.3% hits;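 active means calcium-response B-score plate-corrected more than 3 library SD below zero, starting fluorescence within 5 deviations, no agonist response on first addition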;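 further: peak minus trough fluorescence over baseline after final BAM8-22 challenge near maximal dose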
RGS4 act: potentiators or activators of RGS4; B-score at 10 µM; HEK293 M3R/inducible RGS4, carbachol calcium flux Fluo4; active compounds read low; AID 463111; 310,000 compounds, 0.92% hits;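 active means B-score of the integrated calcium signal more than 4 SD below the library mean, with starting fluorescence not abnormally high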;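 further: negative B-score means reduced calcium response which marks RGS4 activation or potentiation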
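test system = M3R-expressing HEK293 line, RGS4 induced by doxycycline | probe or stimulus = carbachol at ECmax as muscarinic agonist stimulus | timing = dye loading 30 min 37 °C, buffer rest 30 min RT | signal = calcium dye Fluo4 fluorescence | evaluation = B score from integrated fluorescence ratio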
* = called active by the depositor; i = inactive; · = not tested or not shown. Rows were chosen to be rich in hits. Some 3.5% of all compounds tested hit in one or more screens of this group.

SMILES | MrgX1 allo act | MrgX1 agonist | RGS4 inh | MrgX1 antagonist | RGS4 act
CCn1cc([N+](=O)[O-])c(C(=O)N2N=C(c3ccc4ccccc4c3)CC2c2cc(Br)ccc2O)n1 (stereo not drawn) | i | i | i | i | i
CCOc1ccccc1NC(=O)C(Sc1ccccc1)c1ccccc1 (stereo not drawn) | i | i | i | -5.02* | -7.29*
Cc1ccc(-c2ccc(/C=N/O)o2)cc1[N+](=O)[O-] | i | i | i | i | i
CCN(CC)c1ccc(S(=O)(=O)N2CCOCC2)cc1NC(=O)CN1CCc2ccccc2C1 | i | i | i | i | i
O=C(Nc1ccc2nc(-c3ccco3)c(-c3ccco3)nc2c1)N1CCCCCC1 | i | i | i | i | i
COC(=O)c1ccc(NC(=O)Nc2ccc([N+](=O)[O-])cc2)cc1 | i | i | i | -7.65* | i
C(=C1/CCCC2=C1Nc1ncnn1C2c1ccccc1)/c1ccccc1 (stereo not drawn) | 7.28* | i | i | -4.99* | i
COc1ccccc1N(CC(=O)NCCSCc1cccc(C)c1)S(=O)(=O)c1ccccc1 | i | i | i | i | -8.58*
O=c1/c(=C\c2ccc(O)cc2)sc2n1C(c1ccccc1)C(c1ccccc1)=NN=2 (stereo not drawn) | 12.6* | i | i | i | i
COc1ccc(N2CCN(S(=O)(=O)CCNC(=O)c3ccc(Br)o3)CC2)cc1 | i | i | i | i | i
COc1ccc(/C=N/NC(=O)c2ccc3ccccc3c2)cc1OS(=O)(=O)c1ccc(NC(C)=O)cc1 | i | i | i | i | -9.32*
COC(=O)C1(NC(=O)NC2CCCCC2)CCCCC1 | i | i | i | i | i
CCCCCCCCCCn1c2c(c(=N)c3c1CCC3)CCC2 | i | i | i | -6.17* | -8.74*
O=C1C2C3C=CC(C4CC34)C2C(=O)N1/N=C/c1ccc(-c2ccc(Cl)cc2[N+](=O)[O-])o1 (stereo not drawn) | i | i | i | i | -8.49*
Cc1ccc2cc(CN(CC3CCCO3)C(=O)c3cccs3)c(=O)[nH]c2c1 (stereo not drawn) | i | i | i | i | i
CCOC(=O)C1=C(C)N=c2s/c(=C/c3cccc(OCC(=O)O)c3)c(=O)n2C1c1ccc(F)cc1 (stereo not drawn) | i | i | i | i | i
Cc1ccc(NC(=O)Nc2cccc([N+](=O)[O-])c2)cc1F | i | i | i | -6.11* | i
Cc1ccc(C(=O)N/C(=C\c2ccccc2F)c2nc(=S)[nH][nH]2)cc1 | i | i | i | i | i
COC(=O)c1sc(-c2ccc(Cl)cc2)cc1NC(=O)c1ccccc1C(=O)O | i | i | i | i | i
COc1ccccc1CNC(=O)CN(c1cccc([N+](=O)[O-])c1)S(C)(=O)=O | 11* | i | i | i | i
COc1ccccc1N(CC(=O)NCc1ccc(F)cc1)C(=O)CCC(=O)Nc1nccs1 | i | i | i | i | i
CN(C(=O)c1cc2c(=O)n3ccccc3nc2n1C)C1CCCCC1 | i | i | i | i | i
Cn1cc(C(C[N+](=O)[O-])c2ccccc2)c2ccccc21 (stereo not drawn) | i | i | i | i | i
CCn1ccnc1CN1CCc2c([nH]c3ccccc23)C1C1CCCCC1 (stereo not drawn) | i | i | i | i | -7.57*
CCCCCCCCCCCCCCCC[N+](C)(C)CC | i | i | i | -5.26* | i
SMILES | MrgX1 allo act | MrgX1 agonist | RGS4 inh | MrgX1 antagonist | RGS4 act
Cc1cccc(NS(=O)(=O)c2ccc(NC(=O)CN(c3cc([N+](=O)[O-])ccc3C)S(C)(=O)=O)cc2)c1 | i | i | 6.57* | i | i
CC(=O)c1ccc(NC(=O)Oc2ccccc2)cc1 | i | i | i | i | i
COc1ccc(Cl)cc1NC(=O)Nc1ccc(C(=O)N2CCOCC2)cc1 | i | i | i | i | i
COc1ccc(C(CC(=O)c2ccccc2)CC(=O)c2ccccc2)cc1OC | i | i | i | -6.66* | i
CC(C)c1ccc(N(CC(=O)NCCSCc2ccco2)S(C)(=O)=O)cc1 | 7.13* | i | i | i | i
O=[N+]([O-])c1ccc(-n2nncc2-c2ccc(Cl)cc2)cc1 | i | i | i | -4.87* | i
CC1(C)N=C(SCC(=O)Nc2ccc(Cl)cc2)C(c2ccc(Cl)cc2)=N1 | i | i | i | i | -7.95*
Cc1oc2cc(Br)c(O)c(Br)c2c1-c1ccccc1 | 14.7* | i | i | i | i
CCN(CC)CCNC(=O)c1ccc(NC(C)=O)cc1 | i | i | i | i | i
Cc1cc(Br)ccc1NC(=S)NCCc1ccccc1 | i | i | i | i | i
Cn1ncc([N+](=O)[O-])c1C(=O)N/N=C/c1cccc([N+](=O)[O-])c1 | i | i | i | -5.36* | i
CON(C)S(=O)(=O)c1cccc(C(=O)Oc2ccc(N(C)S(=O)(=O)c3ccccc3)cc2)c1 | i | i | i | i | i
Cc1ccc2nc(Cl)c3nnnn3c2c1 | 8.74* | i | i | i | i
Cc1ccc(-c2csc(NC(=O)c3cc([N+](=O)[O-])ccc3N3CCOCC3)n2)cc1 | i | i | i | i | i
CC(=O)Nc1ccc(Nc2ccc3c4c(cc(=O)n3C)-c3ccccc3C(=O)c24)cc1 | i | i | i | i | i
CCC[N+]1(CC#CC(O)(c2ccccc2)C2CCCCC2)CCCCC1 (stereo not drawn) | i | i | i | i | -8.15*
COc1ccc(S(=O)(=O)N2CCOCC2)cc1NC(=O)CSc1cccc[n+]1[O-] | i | i | i | i | i
Oc1ccccc1-c1cc(C(F)(F)C(F)F)[nH]n1 | i | i | i | i | i
CC(C)(C)c1ccc(OCCCNC2CCCC2)cc1 | i | i | i | i | -7.37*
C(#Cc1ccccc1)C[N+]1(CC#Cc2ccccc2)CCCC1 | i | i | i | i | -8.05*
CCCCCC[n+]1c(-c2ccccc2)csc1Nc1ccccc1 | i | i | i | i | i
O=c1[nH]c(/C=C\c2ccccc2F)nc(O)c1[N+](=O)[O-] | i | i | i | i | i
COc1ccc(N(CC(=O)NCCSCc2ccccc2C)S(=O)(=O)c2ccccc2)cc1 | i | i | i | i | -7.8*
CCOC(=O)N1CCN(C(=O)c2cn(CC)c3cc(N4CCN(C)CC4)c(F)cc3c2=O)CC1 | i | i | i | -7.59* | i
C=C(C)C(=O)OCC(O)COc1ccc(C(C)(C)c2ccc(OCC(O)COC(=O)C(=C)C)cc2)cc1 (stereo not drawn) | i | i | i | i | i
